These results are taken from ChEMBL document CHEMBL5126598, “Defined stereoisomers of 2″-amino NAD+ and their activity against human sirtuins and a bacterial (ADP-ribosyl) transferase” (Bioorg Med Chem, 2022).

A word on the inhibition: it is the share of the control response that was lost under treatment. The IC50 is the concentration that inhibits the measured activity by half.

A short description of data set [1]: Chemical stability of the compound in sirtuin assay buffer at pH 8.0 assessed as nicotinamide cleavage measured every 30 mins for 4 hrs by HPLC analysis. To be noted: read-out: Activity. Format: physicochemical.
Data set [2] deals with T1, SIRT2 (NAD-dependent protein deacetylase sirtuin-2) (Homo sapiens, UniProt Q8IXJ6).
T1 sequence (Q8IXJ6 whole entry): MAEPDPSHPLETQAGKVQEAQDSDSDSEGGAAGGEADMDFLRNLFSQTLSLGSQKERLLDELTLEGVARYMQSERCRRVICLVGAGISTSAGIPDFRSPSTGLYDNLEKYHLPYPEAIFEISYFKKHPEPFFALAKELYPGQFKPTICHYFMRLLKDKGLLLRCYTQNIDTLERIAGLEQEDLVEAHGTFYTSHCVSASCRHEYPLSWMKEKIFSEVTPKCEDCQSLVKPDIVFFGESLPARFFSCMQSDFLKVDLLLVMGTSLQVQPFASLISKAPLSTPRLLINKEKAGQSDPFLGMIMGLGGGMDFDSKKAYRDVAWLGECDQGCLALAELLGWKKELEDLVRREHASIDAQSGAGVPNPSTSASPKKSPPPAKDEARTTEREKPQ
In words: Chemical stability of the compound in sirtuin assay buffer at pH 8.0 assessed as human SIRT2 mediated nicotinamide cleavage measured upto 4 hrs in the presence of ZMAL substrate by HPLC analysis. The note with it: pH 8, probe ZMAL substrate, read-out: Activity. Format: ADME.

For data set [3], the target named is T2, NAD-dependent protein deacetylase sirtuin-1 (Homo sapiens) (UniProt Q96EB6).
T2 sequence (whole entry): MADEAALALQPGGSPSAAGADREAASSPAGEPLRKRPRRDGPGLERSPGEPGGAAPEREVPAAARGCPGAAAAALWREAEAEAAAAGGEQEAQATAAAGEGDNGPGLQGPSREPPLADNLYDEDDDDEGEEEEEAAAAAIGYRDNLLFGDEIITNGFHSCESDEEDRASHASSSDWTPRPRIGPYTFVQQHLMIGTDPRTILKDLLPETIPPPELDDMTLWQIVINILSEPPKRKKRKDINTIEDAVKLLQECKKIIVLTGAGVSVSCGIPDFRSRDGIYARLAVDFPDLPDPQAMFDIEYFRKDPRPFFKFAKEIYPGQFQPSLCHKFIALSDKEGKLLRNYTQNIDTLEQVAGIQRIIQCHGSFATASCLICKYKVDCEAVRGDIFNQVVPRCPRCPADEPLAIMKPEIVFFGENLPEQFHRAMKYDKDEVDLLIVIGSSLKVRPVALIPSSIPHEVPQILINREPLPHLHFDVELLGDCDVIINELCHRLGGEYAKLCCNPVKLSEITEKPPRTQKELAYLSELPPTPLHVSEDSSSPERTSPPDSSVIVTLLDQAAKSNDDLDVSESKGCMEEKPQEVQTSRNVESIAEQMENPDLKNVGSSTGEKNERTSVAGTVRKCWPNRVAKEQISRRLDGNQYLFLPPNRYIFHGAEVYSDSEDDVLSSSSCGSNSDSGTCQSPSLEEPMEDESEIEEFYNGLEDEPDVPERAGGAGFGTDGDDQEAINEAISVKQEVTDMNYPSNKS
Nature of the data set: Inhibition of human SIRT1 using fluorogenic ZMAL as substrate at 250 uM incubated for 4 hrs in the presence of beta-NAD+ as cofactor by fluorescence based microplate reader analysis relative to control. The essentials:
(§1)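 Recombinant SIRT1, SIRT2 or SIRT3 (0.5 U) in 50 mM Tris/HCl, 137 mM NaCl, 2.7 mM KCl with ZMAL 10.5 μM, β-NAD+ 500 μM and 8.3% (v/v) DMSO (final), plus compound; 4 h at 37 °C with shaking. Trypsin stop solution containing 8 mM nicotinamide added, 20 min at 37 °C, then fluorescence read. Single concentrations tested first; IC50 only for near-complete inhibitors; means of 3 experiments.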

Data set [4] has as its target T2, NAD-dependent protein deacetylase sirtuin-1 (Homo sapiens). Nature of the data set: Inhibition of human SIRT1 using fluorogenic ZMAL as substrate at 100 uM incubated for 4 hrs in the presence of beta-NAD+ as cofactor by fluorescence based microplate reader analysis relative to control. The gist of the method:
as §1

The target of data set [5] is T3, NAD-dependent protein deacetylase sirtuin-2 (Homo sapiens, UniProt Q8IXJ6).
T3 sequence (Q8IXJ6 whole entry): T1 sequence (Q8IXJ6 whole entry)
Nature of the data set: Inhibition of human SIRT2 using fluorogenic ZMAL as substrate incubated for 4 hrs in the presence of beta-NAD+ as cofactor by fluorescence based microplate reader analysis. The essentials:
as §1

Data set [6] addresses T4, NAD-dependent protein deacetylase sirtuin-3, mitochondrial (Homo sapiens) (UniProt Q9NTG7).
T4 sequence (whole entry): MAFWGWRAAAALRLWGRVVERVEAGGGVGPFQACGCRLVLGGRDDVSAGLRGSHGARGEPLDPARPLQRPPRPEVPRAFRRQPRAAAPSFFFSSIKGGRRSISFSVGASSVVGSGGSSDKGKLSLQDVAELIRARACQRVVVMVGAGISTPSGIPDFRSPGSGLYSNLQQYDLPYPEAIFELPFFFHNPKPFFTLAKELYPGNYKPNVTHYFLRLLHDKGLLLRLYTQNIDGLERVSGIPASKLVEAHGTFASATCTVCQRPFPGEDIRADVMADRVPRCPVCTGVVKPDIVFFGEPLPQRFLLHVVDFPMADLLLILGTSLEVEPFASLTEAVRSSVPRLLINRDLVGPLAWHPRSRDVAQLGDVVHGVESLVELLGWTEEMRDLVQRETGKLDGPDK
In words: Inhibition of human SIRT3 using fluorogenic ZMAL as substrate at 250 uM incubated for 4 hrs in the presence of beta-NAD+ as cofactor by fluorescence based microplate reader analysis relative to control. The gist of the method: as §1

The target of data set [7] is T4, NAD-dependent protein deacetylase sirtuin-3, mitochondrial (Homo sapiens). In words: Inhibition of human SIRT3 using fluorogenic ZMAL as substrate at 100 uM incubated for 4 hrs in the presence of beta-NAD+ as cofactor by fluorescence based microplate reader analysis relative to control. The essentials:
as §1

In data set [8] the test system is Photorhabdus luminescens. In words: Displacement of [32P]NAD+ from Photorhabdus luminescens TccC3hvr ART domain assessed as inhibition of ADP-ribosylation of alpha-skeletal muscle actin preincubated for 15 mins followed by TccC3hvr addition and measured after 6 mins by SDS-PAGE based autoradiography. The note with it: dose 10-100 µM, time 21.0 min, DDE = dose-dependent effect. The gist of the method: (§2)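 α-Skeletal muscle actin 1 μM with 1 μM NAD+ plus [32P]NAD+ (0.5 μCi per sample) in G buffer (5 mM Tris-HCl, 0.2 mM CaCl2, 0.2 mM ATP, 0.5 mM DTT, pH 8.0). Compound (10, 30 or 100 μM) preincubated 15 min at 21 °C, then 70 nM TccC3hvr ART domain added; 6 min at 21 °C, stopped with SDS Laemmli buffer. SDS-PAGE (12.5%), autoradiography; % inhibition versus control.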

The test system of data set [9] is Photorhabdus luminescens. Nature of the data set: Displacement of [32P]NAD+ from Photorhabdus luminescens TccC3hvr ART domain assessed as inhibition of ADP-ribosylation of alpha-skeletal muscle actin at 100 uM preincubated for 15 mins followed by TccC3hvr addition and measured after 6 mins by SDS-PAGE based autoradiography. The note with it: time 21.0 min. The essentials: as §2

The target of data set [10] is T5, NAD-dependent protein deacetylase sirtuin-1 (Homo sapiens, UniProt Q96EB6).
T5 sequence (Q96EB6 whole entry): T2 sequence (whole entry)
In words: Inhibition of human SIRT1 using fluorogenic ZMAL as substrate incubated for 4 hrs in the presence of beta-NAD+ as cofactor by fluorescence based microplate reader analysis. The essentials: as §1

The target in data set [11] is T4, NAD-dependent protein deacetylase sirtuin-3, mitochondrial (Homo sapiens). In words: Inhibition of human SIRT3 using fluorogenic ZMAL as substrate at 1 mM incubated for 4 hrs in the presence of beta-NAD+ as cofactor by fluorescence based microplate reader analysis relative to control. The essentials: as §1
Data set [12] addresses T6, NAD-dependent protein deacetylase sirtuin-2 (Homo sapiens) (UniProt Q8IXJ6).
T6 sequence (whole entry): T1 sequence (Q8IXJ6 whole entry)
In words: Inhibition of human SIRT2 using fluorogenic ZMAL as substrate at 250 uM incubated for 4 hrs in the presence of beta-NAD+ as cofactor by fluorescence based microplate reader analysis relative to control. The gist of the method: as §1

Data set [13] in a line: Chemical stability of the compound in sirtuin assay buffer at pH 8.0 assessed as nicotinamide cleavage measured every 60 mins for 4 hrs by HPLC analysis. The data set is classed as physicochemical. The note with it: read-out: Activity.

As for `NC(=O)c1ccc[n+]([C@@H]2O[C@H](COP(=O)(O)OP(=O)(O)OC[C@H]3O[C@@H](n4cnc5c(N)ncnc54)[C@H](O)[C@@H]3O)[C@@H](O)[C@H]2N)c1`, the degraded at 4 h in [1] came out at 8.4%. Moreover, in data set [2], the metabolised at 4 h amounted to 15.1%. The inhibition was 65% in [3]; 18% in data set [4]; 19% in [6]; 12% in data set [7]; “Dde” in data set [8]; 77% in data set [9]. Moreover, the IC50 in data set [5] stood at 151 µM.
On to `NC(=O)c1ccc[n+]([C@@H]2O[C@H](COP(=O)(O)OP(=O)(O)OC[C@H]3O[C@@H](n4cnc5c(N)ncnc54)[C@H](O)[C@@H]3O)[C@@H](O)[C@@H]2N)c1`, for which the values for the IC50 in [10] and in data set [5] were 176 µM and 153 µM, respectively. The inhibition in data set [11] worked out at 47%.
`[N-]=[N+]=N[C@@H]1C([n+]2cccc(C(N)=O)c2)O[C@H](COP(=O)(O)OP(=O)(O)OC[C@H]2O[C@@H](n3cnc4c(N)ncnc43)[C@H](O)[C@@H]2O)[C@H]1O` (stereo partly specified): the inhibition in data set [12] is 21%; in data set [6], 34%.
As for `NC(=O)c1ccc[n+]([C@H]2O[C@H](COP(=O)(O)OP(=O)(O)OC[C@H]3O[C@@H](n4cnc5c(N)ncnc54)[C@H](O)[C@@H]3O)[C@@H](O)[C@H]2N)c1`, the degraded at 4 h in data set [13] stood at 4.1%. Moreover, the metabolised at 4 h in data set [2] amounted to 4.1%. The inhibition in data set [3] worked out at 63%; in data set [4] it was 13%; in data set [6] it was 13%; in data set [7], 8%. Further, in data set [5], the IC50 is 118 µM.
